Test results published in ChEMBL document CHEMBL1147605, “Syntheses and biological evaluation of new fluoroquinolone antibacterials containing chiral oxiimino pyrrolidine” (Bioorg Med Chem Lett, 2004).
≈ marks a conversion by molar mass, not a printed value.

Columns and labels:
[1] = test system: Pseudomonas aeruginosa; assay: In vitro antibacterial activity against the Pseudomonas aeruginosa 1771M; format: functional
[2] = test system: Staphylococcus aureus; assay: In vitro antibacterial activity against the Methicillin-Resistant Staphylococcus aureus (MRSA) 705 E; format: functional
Outline: (§1)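 MICs by agar dilution following National Committee for Clinical Laboratory Standards recommendations; all strains obtained from Hoechst.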

[3] = test system: Streptococcus pyogenes; assay: In vitro antibacterial activity against the Streptococcus pyogenes 308A; format: functional
[4] = test system: Staphylococcus aureus; assay: In vitro antibacterial activity against the Methicillin-Resistant Staphylococcus aureus (MRSA) 697 E; format: functional; outline: as §1
[5] = test system: Staphylococcus aureus; assay: In vitro antibacterial activity against the Methicillin-Resistant Staphylococcus aureus (MRSA) 692 E; format: functional; outline: as §1
[6] = test system: Pseudomonas aeruginosa; assay: In vitro antibacterial activity against the Ofloxacin Resistant Pseudomonas aeruginosa 279II; format: functional; outline: as §1
[7] = Half-life period for the compound was determined in rats at 50 mg/kg dose; format: ADME, organism-based; set-up: dose 50 mg/kg; settings: rat, in vivo
[8] = test system: Staphylococcus aureus; assay: In vitro antibacterial activity against the Staphylococcus aureus 285; format: functional
[9] = test system: Enterobacter cloacae; assay: In vitro antibacterial activity against the Enterobacter cloacae 1321 E; format: functional
[10] = test system: Staphylococcus aureus; assay: In vitro antibacterial activity against the Methicillin-Resistant Staphylococcus aureus (MRSA) 690 E; format: functional; outline: as §1
[11] = test system: Staphylococcus aureus; assay: In vitro antibacterial activity against the Ofloxacin Resistant Staphylococcus aureus 179; format: functional; outline: as §1
[12] = Maximum plasma concentration reached by compound was determined in rats at 50 mg/kg dose; format: ADME, organism-based; set-up: dose 50 mg/kg; settings: rat
Outline: (§2)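 Pharmacokinetics were measured in SD rats given 50mg/kg, reporting Cmax, Tmax, T1/2 and AUC.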

[13] = test system: Staphylococcus epidermidis; assay: In vitro antibacterial activity against the Ofloxacin Resistant Staphylococcus epidermidis 291; format: functional; outline: as §1
[14] = test system: Staphylococcus aureus; assay: In vitro antibacterial activity against the Methicillin-Resistant Staphylococcus aureus (MRSA) 701 E; format: functional; outline: as §1
[15] = Time for maximum plasma concentration reached by compound was determined in rats at 50 mg/kg dose; format: ADME, organism-based; set-up: dose 50 mg/kg; settings: rat; outline: as §2
[16] = test system: V79-4; assay: Cytotoxicity was determined for the compound in V79-4 cell line; format: functional, cell-based; settings: Cricetulus griseus
[17] = Plasma concentration for the compound was determined in rats at 50 mg/kg dose; format: ADME, organism-based; set-up: dose 50 mg/kg; settings: rat; outline: as §2
[18] = test system: Enterococcus sp.; assay: In vitro antibacterial activity against the Ofloxacin Resistant Enterococcus knothe 101; format: functional; outline: as §1
[19] = test system: Staphylococcus aureus; assay: In vitro antibacterial activity against the Ofloxacin Resistant Staphylococcus aureus 303; format: functional; outline: as §1
[20] = test system: Pseudomonas aeruginosa; assay: In vitro antibacterial activity against the Pseudomonas aeruginosa 1592E; format: functional
[21] = test system: Staphylococcus aureus; assay: In vitro antibacterial activity against the Staphylococcus aureus SG511; format: functional
[22] = test system: Streptococcus pyogenes; assay: In vitro antibacterial activity against the Streptococcus pyogenes 77A; format: functional
[23] = test system: Salmonella typhimurium; assay: In vitro antibacterial activity against the Salmonella Typhimurium; format: functional, Salmonella enterica subsp. enterica serovar Typhimurium; settings: Salmonella enterica
[24] = test system: Staphylococcus epidermidis; assay: In vitro antibacterial activity against the Ofloxacin Resistant Staphylococcus epidermidis 319; format: functional; outline: as §1
[25] = test system: Klebsiella; assay: In vitro antibacterial activity against the Ofloxacin Resistant Klebsiella species 30-92; format: functional; outline: as §1
[26] = test system: Staphylococcus aureus; assay: In vitro antibacterial activity against the Methicillin-Resistant Staphylococcus aureus (MRSA) 707 E; format: functional; outline: as §1
[27] = test system: Escherichia coli; assay: In vitro antibacterial activity against the Escherichia coli 078; format: functional
[28] = test system: Escherichia coli; assay: In vitro antibacterial activity against the Escherichia coli DC 2; format: functional
[29] = test system: Staphylococcus aureus; assay: In vitro antibacterial activity against the Ofloxacin Resistant Staphylococcus aureus 293; format: functional; outline: as §1
[30] = test system: HepG2; assay: Cytotoxicity was determined for the compound in HepG2 cell line; format: functional, cell-based; settings: Homo sapiens

Row | SMILES | MIC [1] [µg/mL] | MIC [2] [µg/mL] | MIC [3] [µg/mL] | MIC [4] [µg/mL] | MIC [5] [µg/mL] | MIC [6] [µg/mL] | half-life [7] [h] | MIC [8] [µg/mL] | MIC [9] [µg/mL] | MIC [10] [µg/mL] | MIC [11] [µg/mL] | Cmax [12] [ng/mL] | MIC [13] [µg/mL] | MIC [14] [µg/mL] | Tmax [15] [h] | IC50 [16] [µg/mL] | AUC [17] [ng·h/mL] | MIC [18] [µg/mL] | MIC [19] [µg/mL] | MIC [20] [µg/mL] | further results
1 | CO/N=C1\CN(c2nc3c(cc2F)c(=O)c(C(=O)O)cn3C2CC2)C[C@]1(C)CN.Cl | 0.781 | 0.004 | 0.098 | < 0.002 | < 0.002 | 6.25 | 4.5 | 0.007 | 0.007 | < 0.002 | 0.098 | 9060 | 0.195 | < 0.002 | 2 | 5.49 | 90800 | 0.098 | 0.098 | 1.56 | MIC [21]: 0.004 µg/mL; MIC [22]: 0.013 µg/mL; MIC [23]: 0.013 µg/mL; MIC [24]: 0.391 µg/mL; MIC [25]: 1.56 µg/mL; MIC [26]: < 0.002 µg/mL; MIC [27]: 0.025 µg/mL; MIC [28]: 0.049 µg/mL; MIC [29]: 0.098 µg/mL; IC50 [30]: 37.3 µg/mL
2 | CO/N=C1\CN(c2nc3c(cc2F)c(=O)c(C(=O)O)cn3C2CC2)CC1CN (stereo not given) [GEMIFLOXACIN] | 0.195 (≈ 0.501 µM) | 0.098 (≈ 0.252 µM) | 0.195 (≈ 0.501 µM) | 0.049 (≈ 0.126 µM) | 0.049 (≈ 0.126 µM) | 6.25 (≈ 16.1 µM) | 2.12 | 0.025 (≈ 0.0642 µM) | 0.004 (≈ 0.0103 µM) | 0.098 (≈ 0.252 µM) | 0.781 (≈ 2.01 µM) | 6630 | 1.56 (≈ 4.01 µM) | 0.098 (≈ 0.252 µM) | 1 | 10.1 (≈ 25.9 µM) | 25800 | 0.098 (≈ 0.252 µM) | 0.781 (≈ 2.01 µM) | 0.391 (≈ 1 µM) | MIC [21]: 0.013 µg/mL (≈ 0.0334 µM); MIC [22]: 0.025 µg/mL (≈ 0.0642 µM); MIC [23]: 0.004 µg/mL (≈ 0.0103 µM); MIC [24]: 3.12 µg/mL (≈ 8.03 µM); MIC [25]: 0.781 µg/mL (≈ 2.01 µM); MIC [26]: 0.025 µg/mL (≈ 0.0642 µM); MIC [27]: 0.007 µg/mL (≈ 0.018 µM); MIC [28]: 0.025 µg/mL (≈ 0.0642 µM); MIC [29]: 0.781 µg/mL (≈ 2.01 µM); IC50 [30]: 13.5 µg/mL (≈ 34.6 µM)
